Data: PMC7598728 (Biochemistry, 2020)

How the values were obtained:
[1] = tested on: Zika-induced caspase 3/7 activity in Vero cells; test: Caspase activity assay; format: cell-based, Zika virus; settings: tested at 25 μM; relative to virus alone or virus with DMSO
Summary of the method: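 ZIKV MR766 was pre-incubated with the DMSO-dissolved test compound or controls for 1 h at 37 °C, then added to Vero cells seeded at 1 × 10^4 cells/well the previous day (medium removed). Cells were incubated 3 days, viability read first (CellTiter-Fluor), then caspase 3/7 luminescence (Caspase-Glo 3/7). Run in triplicate.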

[2] = tested on: Vero cells; test: Compound cytotoxicity; format: cell-based; settings: 25 μM, no virus, 3 days, triplicate, values <1 = cytotoxic
Summary of the method: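 Vero cells seeded at 1 × 10^4 cells/well were exposed the next day, with no virus, to the DMSO-dissolved test compound. Handling matched the infected viability assay, including the 1 h 37 °C compound pre-incubation step. Viability was read by CellTiter-Fluor after 3 days.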

[3] = tested on: Zika strain MR766 (ZIKV-induced cell killing of Vero cells); test: Cell viability assay in the presence of virus; format: cell-based, Zika virus; settings: tested at 25 μM; values over 1 signify inhibition of ZIKV-induced cell killing
Summary of the method: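 Vero cells (DMEM, 10% heat-inactivated FBS, 37 °C, 5% CO2) were seeded at 1 × 10^4 cells/well. The next day they were infected with ZIKV that had been pretreated 1 h at 37 °C with the DMSO-dissolved test compound or controls. After 3 days, viability was read by CellTiter-Fluor fluorescence and normalized to infected cells. Run in triplicate.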

[4] = tested on: Zika strain MR766 (infectivity in Vero cells); test: TCID50 end point dilution infectivity assay; format: cell-based, Zika virus; settings: tested at 25 μM; activity cutoff <0.6
Summary of the method: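 End-point dilution: Vero cells were seeded at 2 × 10^4 cells/well. The next day, medium was replaced with serial dilutions of ZIKV, untreated or pretreated 1 h at 37 °C with the test compound or controls. After 6 days at 37 °C, cells were fixed in 3.7% formaldehyde and stained with crystal violet. Wells were scored for CPE, and TCID50 was calculated by the Reed and Muench method.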

Row | Compound | caspase activity [1] | compound cytotoxicity [2] | cell viability (normalized to ZIKV-infected cells) [3] | TCID50 infectivity [4]
1 | C[C@H](NC(=O)C(=O)Nc1ccccc1C(C)(C)C)C(=O)N[C@@H](CC(=O)O)C(=O)COc1c(F)c(F)cc(F)c1F [emricasan] | suppressed caspase activity |  |  | 
2 | C#C[C@@]1(O)[C@H](O)[C@@H](CO)O[C@H]1n1ccc2c(N)ncnc21 [NITD008] | suppressed caspase activity | some cytotoxicity | > 1.0 | < 0.6
